Consider 13 molecules from ChEMBL document CHEMBL3588823, “Design, synthesis and biological evaluation of novel 5-oxo-2-thioxoimidazolidine derivatives as potent androgen receptor antagonists” (Eur J Med Chem, 2015).

Where only a bound is given, the exact number is not on record here.

In one experiment the test system is LNCaP. Kind of experiment: Antiproliferative activity against human LNCAP cells after 3 days. In kind it is functional, cell-based. The method, boiled down:
(§1)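 LNCaP cells seeded at 10,000 per well in RPMI 1640 with 10% charcoal-stripped serum and 1% AAS, then held 3 days at 37 °C. Medium was then replaced with serial compound dilutions, either without DHT (agonism mode) or with DHT (antagonism mode).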

Experiment [1] addresses T1, Androgen receptor (Homo sapiens, UniProt P10275).
T1 sequence (P10275 whole entry): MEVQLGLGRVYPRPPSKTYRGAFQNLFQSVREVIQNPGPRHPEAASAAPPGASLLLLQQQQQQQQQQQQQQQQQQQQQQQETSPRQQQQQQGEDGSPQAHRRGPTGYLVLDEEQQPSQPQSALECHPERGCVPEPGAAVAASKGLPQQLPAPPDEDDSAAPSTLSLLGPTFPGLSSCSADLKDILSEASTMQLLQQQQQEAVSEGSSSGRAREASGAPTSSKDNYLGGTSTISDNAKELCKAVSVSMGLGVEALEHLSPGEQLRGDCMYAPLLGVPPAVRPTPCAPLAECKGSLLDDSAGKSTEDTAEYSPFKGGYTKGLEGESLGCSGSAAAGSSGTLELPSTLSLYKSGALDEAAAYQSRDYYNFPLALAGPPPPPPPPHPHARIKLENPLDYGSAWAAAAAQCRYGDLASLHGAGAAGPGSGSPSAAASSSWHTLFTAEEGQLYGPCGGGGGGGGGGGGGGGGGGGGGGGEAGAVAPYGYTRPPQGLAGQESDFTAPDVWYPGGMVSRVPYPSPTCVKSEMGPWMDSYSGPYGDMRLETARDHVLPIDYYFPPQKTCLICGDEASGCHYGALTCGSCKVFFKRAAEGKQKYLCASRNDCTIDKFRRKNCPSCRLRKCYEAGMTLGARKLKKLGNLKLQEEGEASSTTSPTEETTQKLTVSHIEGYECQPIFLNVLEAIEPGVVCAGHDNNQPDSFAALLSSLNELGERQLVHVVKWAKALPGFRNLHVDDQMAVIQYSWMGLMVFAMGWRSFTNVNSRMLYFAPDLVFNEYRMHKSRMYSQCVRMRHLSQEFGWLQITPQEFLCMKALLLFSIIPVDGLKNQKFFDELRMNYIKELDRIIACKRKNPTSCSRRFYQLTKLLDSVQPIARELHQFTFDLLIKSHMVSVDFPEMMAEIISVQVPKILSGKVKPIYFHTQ
The experiment is described as follows: Antagonist activity at androgen receptor (unknown origin).

The target in experiment [2] is T1, Androgen receptor. The experiment is described as follows: Partial agonist activity at androgen receptor (unknown origin). The method, boiled down: as §1
Where [3] appears, read: Homo sapiens, LNCaP, 72 h, read-out: IC50.

Turning to `CNC(=O)c1ccc(N2C(=S)N(c3ccc(C#N)c(C(F)(F)F)c3)C(=O)C2(C)C)cc1F` [ENZALUTAMIDE], in the experiment with LNCaP (setting [3]), the IC50 came to 127 nM. The same measure, in the same setting: for `CNC(=O)c1ccc(N2C(=S)N(c3ccc(C#N)c(C(F)(F)F)c3)C(=O)C23CCN(C)CC3)cc1F` the value was over 10000 nM. For the molecule `CNC(=O)c1ccc(N2C(=S)N(c3ccc(C#N)c(C(F)(F)F)c3)C(=O)C23CCOC3)cc1F` (racemic), the IC50 in the experiment with LNCaP (setting [3]) came to 196 nM. Also, the affinity at Androgen receptor [1], expressed as Ki, was 33.8 nM.

Take `CNC(=O)c1ccc(N2C(=S)N(c3ccc(C#N)c(C(F)(F)F)c3)C(=O)C23CN(C(c2ccccc2)c2ccccc2)C3)cc1F`: the IC50 entry in the experiment with LNCaP (lncap) was “Not Active”. Besides, on Androgen receptor [1], the Ki result is “Not Active”. In the case of `CNC(=O)c1ccc(N2C(=S)N(c3ccc(C#N)c(C(F)(F)F)c3)C(=O)[C@@H]2C)cc1F`, the IC50 in the experiment on LNCaP (setting [3]) stood at 398 nM. On Androgen receptor [2], this molecule returned a Ki of 95.3 nM.

Regarding `CNC(=O)c1ccc(N2C(=S)N(c3ccc(C#N)c(C(F)(F)F)c3)C(=O)C2(COC)COC)cc1F`, the 50% inhibitory concentration (IC50) with LNCaP (setting [3]) was found to be 3370 nM. Also, the inhibitory constant (Ki) on Androgen receptor [1] turned out to be 585 nM. For the molecule `CC(O)(CS(=O)(=O)c1ccc(F)cc1)C(=O)Nc1ccc(C#N)c(C(F)(F)F)c1` (stereo unspecified) [BICALUTAMIDE], the concentration for half-maximal inhibition (IC50) in the experiment on LNCaP (setting [3]) turned out to be 733 nM. For `CNC(=O)c1ccc(N2CCC(=O)N(c3ccc(C#N)c(C(F)(F)F)c3)C2=S)cc1F`, the half-inhibitory concentration (IC50) in the experiment on LNCaP (setting [3]) turned out to be 3010 nM. Besides, on Androgen receptor [1], affinity was put at a Ki of 576 nM. With `CNC(=O)c1ccc(NC(=S)Nc2ccc(C#N)c(C(F)(F)F)c2)cc1F`, in the experiment on LNCaP (setting [3]), the IC50 is over 10000 nM. Regarding `CNC(=O)c1ccc(N2C(=S)N(c3ccc(C#N)c(C(F)(F)F)c3)C(=O)[C@H]2C)cc1F`, the 50% inhibitory concentration (IC50) in the experiment with LNCaP (setting [3]) was found to be 1510 nM. Moreover, at Androgen receptor [2], affinity was put at a Ki of 482 nM.

Take `CNC(=O)c1ccc(N2C(=S)N(c3ccc(C#N)c(C(F)(F)F)c3)C(=O)C2(C)COCc2ccccc2)cc1F` (racemic): the IC50 with LNCaP (setting [3]) turned out to be 2300 nM. The molecule also registered a Ki on Androgen receptor [1] of 514 nM.

As for `CNC(=O)c1ccc(N2C(=S)N(c3ccc(C#N)c(C(F)(F)F)c3)C(=O)C2(C)CC(=O)O)cc1F` (racemic), in the experiment with LNCaP (lncap), the half-inhibitory concentration (IC50) entry is reported as “Not Active”. Also, the Ki result at Androgen receptor [1] is “Not Active”. Consider `CNC(=O)c1ccc(N2C(=S)N(c3cnc(C#N)c(C(F)(F)F)c3)C(=O)C23CCC3)cc1F` [APALUTAMIDE], for which, in the experiment with LNCaP (setting [3]), the IC50 came to 174 nM.
